Test results: ChEMBL document CHEMBL1131445, “Evaluation of dynamic polar molecular surface area as predictor of drug absorption: comparison with other computational and experimental predictors” (J Med Chem, 1998)

Columns and labels:
[1] = Dissociation constant of the compound; format: physicochemical
[2] = Distribution coefficient measured in Octanol/buffer (0.15 M KCl); format: physicochemical
Method in brief: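 Dual-phase titration at 25 °C: 1–2 mg sample plus 1.0 mL n-octanol in 10–15 mL water with 0.15 M KCl. Acidified to pH 2 (0.5 M HCl), then titrated with 0.5 M KOH to pH 11 under nitrogen. log P came from the pKa–pKa' shift via nonlinear regression of difference curves; log D refers to pH 7.4.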

[3] = species on record: Homo sapiens; experiment: Mono layer permeability of human intestinal Caco-2 cells; format: ADME, cell-based
Method in brief: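 Caco-2 cells at passage 93–105, seeded on polycarbonate filter inserts (0.45 μm pores) and grown 22–32 days. Drug at 1–2 mM final in HBSS with 25 mM Hepes, pH 7.4, added donor side; 37 °C, low and high stirring. Receiver sampled every 4–40 min for HPLC, under sink conditions. Pc derived from Papp across stirring rates, free of the aqueous boundary layer.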

## CCC(=O)Nc1ccc(OCC(O)CNC(C)C)cc1 (configuration not stated)
[1]
  pKa: 9.5
[2]
  logD: -1.08
[3]
  Pc: 6.03e-06 cm/s

## O=C(NCCNCC(O)COc1ccc(CCOCCOCC2CC2)cc1)N1CCC(O)CC1 (configuration not stated)
[1]
  pKa: 8.5
[2]
  logD: -0.1
[3]
  Pc: 1.04e-07 cm/s

## CC(C)NCC(O)COc1ccc(NC=O)cc1 (configuration not stated)
[1]
  pKa: 9.5
[2]
  logD: -1.56
[3]
  Pc: 3.75e-06 cm/s

## C=CCc1ccccc1OCC(O)CNC(C)C (configuration not stated) [ALPRENOLOL]
[2]
  logD: 0.85
[3]
  Pc: 0.000242 cm/s

## COCCc1ccc(OCC(O)CNC(C)C)cc1 (configuration not stated) [METOPROLOL]
[2]
  logD: -0.42
[3]
  Pc: 0.0000919 cm/s

## C=CCOc1ccccc1OCC(O)CNC(C)C (configuration not stated) [OXPRENOLOL]
[1]
  pKa: 9.5
[2]
  logD: 0.08
[3]
  Pc: 0.0001196 cm/s

## CC(C)NCC(O)COc1cccc2[nH]ccc12 (configuration not stated) [PINDOLOL]
[1]
  pKa: 9.7
[2]
  logD: -0.55
[3]
  Pc: 0.0000547 cm/s

## CC(=O)Nc1ccc(OCC(O)CNC(C)C)cc1 (configuration not stated) [PRACTOLOL]
[1]
  pKa: 9.5
[2]
  logD: -1.31
[3]
  Pc: 3.46e-06 cm/s
